# Source: PubChem (several laboratories)
# The full list was thinned out, with hits kept by preference.
# PTEN del growth = growth suppressors of cells with PTEN tumor suppressor deletion | 140,000 tested, 1.2% active | HCT116 PTEN-null viability, CellTiter-Glo, 60 h; hits give low values | AID 827 | viability, % at 10 µM;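 active means viability at or below a set limit, 4 SD under the median of all tested compounds, cut at about 3.7% in these data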;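 further: PTEN knockout HCT116 line with beta catenin targeted HCT116 as companion control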
# Phagocyt inh = inhibitors of macrophage phagocytosis. J774A.1 macrophage IgG-bead phagocytosis, imaging. inhibition, % at 5 µM. 110,000 tested, 0.07% active. AID 1029;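 active means inhibition above the mean of the plate negative controls plus 5 SD, cut at about 13% in these data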;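 further: phagocytic index as fraction of beads internalized from green versus red external bead signal; plate controls were DMSO negative control for no effect and cytochalasin-D positive control for full effect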
# Lung fibro prol = blocks proliferation of human lung fibroblasts; viability, % at 10 µM; AID 719; LL 47 human lung fibroblast viability, ATP luminescence; hits give low values; 85,000 tested, 1.1% active;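 active means viability at or below 50% in the single dose screen; inactive means viability above 50%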;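 further: compound exposure lasted 72 h before the ATP readout; 100% = median luminescence of untreated cell-only wells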
#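 Test system: LL 47 human lung fibroblasts / Quantity: 1,150 cells in each well / Medium: IMEM growth medium with 15% fetal bovine serum / Incubation: 72 h compound exposure at 37 °C after overnight plating / Detection: CellTiter-Glo luminescence measuring cellular ATP / Read-out: % viability versus median cells-only luminescence / Benchmarks: cell-only wells, no compound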
# HUVEC inhibit = blocks proliferation of human endothelial cells; viability, % at 10 µM (by protocol); 86,000 tested, 1.1% active; HUVEC proliferation, CellTiter-Glo luminescence, 72 h; hits give low values;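 active means viability at or below 30%; inactive means viability above 30%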;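 further: 100% = median luminescence of DMSO-only cell control wells on each plate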
# bCat KO growth = beta-catenin-lacking colon tumor cell growth suppression | HCT116 beta-catenin knockout viability, CellTiter-Glo, 60 h; hits give low values | viability, % at 10 µM | 140,000 tested, 1.5% active;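 active means viability at or under a set limit, the compound median less 4 SD, cut at about 6% in these data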;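 further: 0% = Hyamine 1622 control at 20 µM and 100% = untreated cell control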
# H69AR growth 86K = blocks growth of human H69AR lung tumor cells; 85,000 tested, 6% active; H69AR lung tumor viability, ATP luminescence, 72 h; hits give low values; viability, % at 10 µM;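 active means viability at or below 40%; inactive means viability above 40%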;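 further: multidrug resistant small cell line overexpressing MRP-1 efflux transporter; 100% = mean luminescence of untreated control wells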
# Active calls of the source: *; x = not tested or not shown.
SMILES,PTEN del growth,Phagocyt inh,Lung fibro prol,HUVEC inhibit,bCat KO growth,H69AR growth 86K
CCCC(=O)N1CCN(c2ccc(NC(=O)c3cc4ccccc4o3)cc2Cl)CC1,96,1,16*,2.1*,105,13*
Cn1c(CCN2CCCCC2)nc2cc(NS(=O)(=O)c3ccc(Cl)cc3)ccc21,16,-1,100,104,13,9.8*
CCOc1cccc(-c2nnc3n2N=C(c2cc(OC)ccc2OC)CS3)c1,18,x,60,56,18,21*
COc1ccc(NC(=S)N(CCc2nc3cc(C)c(C)cc3[nH]2)Cc2cccnc2)cc1,72,x,x,x,92,x
COC(=O)c1cc(=O)n(CCc2ccc(OC)c(OC)c2)c(=Nc2ccc(F)c(Cl)c2)s1,3.7*,-1,10*,7.5*,2.4*,1.1*
COc1ccc(-c2nc(CS(=O)CC(=O)NCc3ccc(Cl)cc3)c(C)o2)cc1 (centres undefined),81,-1,92,92,82,91
O=C(N/N=C/C1C(c2ccccc2)C1(Cl)Cl)c1cccc(Br)c1 (centres undefined),92,-2,x,x,87,x
Cn1c(=O)c2c(-c3ccccc3)n(C3CCCCC3)cc2n(C)c1=O,68,-4,86,105,75,37*
c1cn2cc(-c3ccc4c(c3)OCO4)nc2s1,100,-2,102,92,92,88
Cc1[nH]n2c(=O)c(C#N)c(-c3ccccc3)nc2c1-c1ccccc1,96,-1,102,87,107,84
CCS(=O)(=O)N1CCN(c2ccc(Cl)cc2[N+](=O)[O-])CC1,91,1,x,x,90,x
CCc1ccc(-c2cn(-c3nc(C)cc(C)n3)c(=N)o2)cc1,61,-2,84,59,70,1.2*
O=C(Oc1oc(-c2ccco2)nc1C=Nc1ccccc1)c1ccco1,95,-1,86,87,101,39*
CCOC(=O)CSC1=C(C#N)C(c2ccc(Cl)cc2)CC(=O)N1 (centres undefined),90,0,93,96,97,86
CCn1c(SCC(=O)Nc2sc3c(c2C#N)CCCC3)nnc1-c1ccncc1,94,x,97,99,97,0.9*
CCN(CCNC(=O)C1CCN(Cc2nc(-c3ccc(Cl)cc3)oc2C)CC1)c1ccccc1,1.6*,0,63,3.9*,1.1*,7.3*
COc1ccc(-n2c(N)c(C(=O)NCC3CCCO3)c3nc4ccccc4nc32)c(OC)c1 (centres undefined),46,-1,87,67,48,40*
c1ccc(Cn2ncc3c2ncn2nc(-c4ccncc4)nc32)cc1,x,x,99,98,x,85
O=C(NCc1ccco1)C(c1cccs1)N(C(=O)C1COc2ccccc2O1)c1cccc(O)c1 (centres undefined),87,0,98,86,97,83
CC(C(=O)NC(=O)NCc1ccccc1)N1C(=O)c2ccccc2C1=O (centres undefined),0.9*,0,100,94,0.9*,94
COC(=O)c1c(NC(=O)C2COc3ccccc3O2)sc2c1CCN(Cc1ccccc1)C2 (centres undefined),99,0,x,x,99,x
COc1cccc(-c2cc3nc(-c4ccccc4)cc(N4CCC5(CC4)OCCO5)n3n2)c1,33,x,99,70,46,68
O=C(NCc1ccco1)c1ccc(Cn2c(=O)c3sccc3n(Cc3cccc(F)c3)c2=O)cc1,85,0,98,90,85,52
Cn1nc(CC(=O)NCc2cccc3ccccc23)c2ccccc2c1=O,62,-2,97,99,58,34*
CCCCOC(=O)CSc1nc(N)c(C#N)c(-c2ccc(OCC)cc2)c1C#N,107,-1,86,72,92,68
SMILES,PTEN del growth,Phagocyt inh,Lung fibro prol,HUVEC inhibit,bCat KO growth,H69AR growth 86K
C=CCn1c(SCC(=O)Nc2nc(C)cs2)nnc1C(NC(=O)c1ccccc1)C(C)C (centres undefined),96,x,100,93,94,14*
CC(=O)c1cccc2c(O)c(C3=Nc4ccccc4C3=O)[nH]c12,35,x,61,36,38,1.5*
Cc1cc(C)n(-c2nc(NCCO)c3c4c(sc3n2)CCCC4)n1,25,-2,84,78,15,11*
CCCCCCCC(O)CC(CC1CCCCC1)C(=O)NN (centres undefined),96,-7,x,x,89,x
CN(c1cccc(NC(=O)CN(c2cccc(Cl)c2)S(=O)(=O)c2ccc(Cl)cc2)c1)S(C)(=O)=O,68,-9,x,x,89,x
O=C(N/N=C/c1cn(-c2ccccc2)nc1-c1cc2ccccc2o1)c1ccncc1,10,5,x,x,17,x
CCCN1C/C(=C/c2ccc3c(c2)OCO3)C(=O)/C(=C/c2ccc3c(c2)OCO3)C1,2.2*,x,x,x,2.0*,x
CCN1C(=O)/C(=C/c2ccc(C)s2)NC1=S,99,2,102,97,83,4.1*
Cc1cc(N2CCCCC2)n2ncc(-c3ccc(Cl)cc3)c2n1,79,1,83,79,74,58
COc1ccc(-c2ccc(C#N)c(SCC(=O)NCCc3ccccc3)n2)cc1OC,4,-3,x,x,5.7*,x
N#Cc1ccc(-c2ccc(F)cc2)nc1Oc1ccc(Cl)c(Cl)c1,1.7*,1,x,x,2.0*,x
Cc1nc(NC2=NCN(CCCN3CCOCC3)CN2)nc2c(C)cccc12,26,0,28*,45,19,2.3*
CCCc1cc(=O)n2[nH]c(C)c(-c3ccccc3)c2n1,83,-1,103,76,89,55
CC(=O)Oc1cc2oc(=O)cc(C)c2cc1OC(C)=O,74,-4,84,78,59,36*
COC(=O)CNC(=O)CSc1nnc(C)c(=O)[nH]1,104,-5,x,x,103,x
O=C(CSc1nnc(SCc2ccc(Cl)cc2)s1)c1ccc2c(c1)OCO2,89,x,x,x,79,x
CNc1nc(-c2ccccn2)nnc1-c1ccccc1,21,-1,13*,11*,19,68
Cn1c(=O)[nH]c(=O)c2c1nc(N1CCN(c3cccc(Cl)c3)CC1)n2CCCc1ccccc1,100,-6,98,93,99,x
CN1CCc2c(sc3c2c(=O)n(-c2ccccc2)c2nnc(SCc4ccccc4F)n32)C1,x,x,99,93,x,92
O=C(NC1CCCC1)c1ccc(S(=O)(=O)N2CCOCC2)cc1,101,0,98,96,104,84
c1cncc(-c2nc(NCC3COc4ccccc4O3)c3ccccc3n2)c1 (centres undefined),26,-1,87,57,39,16*
O=C1C(Nc2ccccc2)=C(NS(=O)(=O)c2ccccc2)C(=O)c2ccccc21,71,-4,x,x,79,x
Nc1nc(-c2ccccc2)cc(N2CCCCC2)n1,13,0,56,57,12,23*
COC(=O)c1c(NC(=O)CN2CCC3(O)CCCCC3C2c2ccc(OC)cc2OC)sc(C)c1C (centres undefined),55,-7,x,x,58,x
Cc1ccc(C)c2[nH]c(=O)c(CN(Cc3ccco3)S(=O)(=O)c3ccc4c(c3)OCCO4)cc12,29,-2,95,64,33,81
